This is an account of results in PubChem BioAssay AID540295 (The Scripps Research Institute Molecular Screening Center, 2011).

Screen size: about 360,000 compounds; about 1,700 (0.47%) were called active.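 Rule for the calls: active = inhibition above its plate's cutoff, the mean of tested wells on that plate plus 3 SD (cut at about 29% in these data); inactive = the rest.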 This excerpt belongs to a sample that is enriched for actives.

Melanocortin receptor 4 (Homo sapiens), sequence (P32245 whole entry, looked up): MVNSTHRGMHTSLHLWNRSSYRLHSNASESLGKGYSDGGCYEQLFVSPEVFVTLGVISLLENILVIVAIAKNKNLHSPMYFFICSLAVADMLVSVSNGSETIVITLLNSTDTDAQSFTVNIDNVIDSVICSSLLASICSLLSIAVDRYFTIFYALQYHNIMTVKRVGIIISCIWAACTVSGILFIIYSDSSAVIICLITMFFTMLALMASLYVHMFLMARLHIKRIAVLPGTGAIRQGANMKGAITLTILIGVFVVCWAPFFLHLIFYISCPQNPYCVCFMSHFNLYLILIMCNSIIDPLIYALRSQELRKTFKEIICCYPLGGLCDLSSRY

In this experiment the target is Melanocortin receptor 4 (Homo sapiens) (UniProt P32245). The experiment in a line: blockers of MC4R Gs-cAMP response – cell-based, TR-FRET, antagonist arm of biased-ligand search, primary screen (AID 540295).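 Note: 0% = Melanotan II alone and 100% = Melanotan II plus saturating MCL0020.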 Conditions: MC4R-expressing cells, MTII-stimulated cAMP, LANCE TR-FRET; at 6.5 µM; stronger effect = higher value. A digest of the protocol:
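System: U2OS-MC4R stable cell line; Technique: Eu-cAMP/anti-cAMP TR-FRET, emission 671 nm; Repeats: single well per compound; Also added: Melanotan II; Dosing: one concentration, 6.5 µM nominal; Schedule: 30-min compound, 1-h challenge, 1-h detection, room temperature.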
In the case of `COc1ccc(N2C(=O)CC(N3CCC(C(N)=O)CC3)C2=O)cc1` (configuration not stated), the inhibition was 5.05% (inactive).

Regarding `CCc1nc2ccc(C(=O)N3CCC(O)(Cc4ccccc4)CC3)cn2c1N(C)C(=O)Cc1ccccc1`, the inhibition is 9.63% (inactive).

As for `Cc1ccc(NC(=O)CCCNC(=O)c2ccc(Cl)cc2)cc1S(=O)(=O)N1CCOCC1`, the inhibition was -7.04% (inactive).

In the case of `CCOc1ccc(-c2nc(N)ncc2-c2ccccc2OC)c(O)c1`, the inhibition was -2.31% (inactive).

With `COc1ccc(C(C[N+](=O)[O-])n2nc(C)cc2C)cc1` (configuration not stated), the inhibition was 46.6% (active).

Take `CCc1nc2c(OCc3ccc(C(F)(F)F)cc3)cccn2c1N(C)C(=O)CC(C)C`: the inhibition was 6.64% (inactive).

`CCn1c2ccccc2c2cc(NC(=S)N3CCOCC3)ccc21`: the inhibition is -0.62% (inactive).

Take `Brc1ccc(CN2CC[C@H]3C=CCc4cccc(c43)C2)cc1`: the inhibition was 11.3% (inactive).

Regarding `O=C(OCc1ccc([N+](=O)[O-])cc1)C1CC(=O)N(Cc2ccccc2Cl)C1` (configuration not stated), the inhibition is 7.18% (inactive).

For the compound `COc1ccccc1NC(=O)/C=C/C(N)=O`, the inhibition was 21% (inactive).

Regarding `NC(=O)COc1ccc(C23CC4CC(CC(C4)C2)C3)cc1`, the inhibition was -2.25% (inactive).

In the case of `O=C1/C(=C\c2ccc([N+](=O)[O-])cc2)CS(=O)(=O)C/C1=C/c1ccc([N+](=O)[O-])cc1`, the inhibition is 34.6% (active).

Regarding `Cn1ccc(=NC=C(C#N)C#N)c2ccccc21`, the inhibition is 27.8% (inactive).

As for `O=C(Nc1nnc(Cc2ccc(Cl)cc2)s1)c1ccncc1`, the inhibition was 11.2% (inactive).

With `COc1ccc(-c2nc3n(c(=O)c2C#N)CCS3)c(OC)c1`, the inhibition was 30.9% (active).

As to `CCc1nn(CCCC(=O)Nc2ccc(C)cc2C)c(=O)c2cc3occc3n12`, the inhibition is -1.71% (inactive).

In the case of `Cc1ccc(Sc2ccc(NC(=O)c3ccc(F)cc3)cc2C#N)cc1`, the inhibition was 33.5% (active).

Turning to `Cn1c(=O)[nH]c(=O)c2c1nc(CN1CCN(c3ccccc3F)CC1)n2CCc1ccccc1`, the inhibition was 4.45% (inactive).

For `Cn1cccc1C(=O)OCC(=O)c1ccc(Br)s1`, the inhibition was 4.25% (inactive).

As to `COc1cccc(CSc2nc3nc(C)cc(C)n3n2)c1`, the inhibition was -3.34% (inactive).

Consider `Cn1c(SCc2c(F)cccc2Cl)nnc1-c1cnccn1`, for which the inhibition was -3.89% (inactive).

Regarding `CCCCCOc1ccc(/C=C/C(=O)NCCc2nc3ccccc3[nH]2)cc1OC`, the inhibition was 6.2% (inactive).

On to `CCOC(=O)c1c(-c2ccccc2)oc2cc(Br)c(O)c(C=O)c12`, for which the inhibition is 93% (active).

Turning to `Cc1cc(C(=O)N2CCN(c3ccccn3)CC2)c(C)o1`, the inhibition is -0.72% (inactive).

In the case of `O=C(Nc1cc(C(F)(F)F)ccc1Cl)c1cc2nc3c(c(C(F)(F)F)n2n1)CCCC3`, the inhibition is 2.12% (inactive).

On to `Cc1cc(C)c2nc(-c3cccnc3)cc(C(=O)Nc3ccc(S(=O)(=O)Nc4onc(C)c4C)cc3)c2c1`, for which the inhibition was 19.9% (inactive).

In the case of `NC1=NC2(CCCCC2)N(c2ccc(F)cc2F)C(N)=N1`, the inhibition was 1.15% (inactive).

Take `CC(=O)Oc1ccc(-c2cccc(C(=O)N3CCCCC3)c2)cc1`: the inhibition is -4.05% (inactive).

On to `COc1ccc(/C=N/n2c(C)cc(C)cc2=O)cc1`, for which the inhibition was 5.08% (inactive).

For `CC(NC(=O)COc1ccccc1)C(=O)NC1=NCCS1` (configuration not stated), the inhibition was 0.52% (inactive).

On to `CCOC(=O)c1c(C)oc2cc(Sc3ccccc3)c(O)c(O)c12`, for which the inhibition is 6.42% (inactive).

Turning to `C=CCn1c2ccccc2c2nnc(SCc3[nH]c(=O)[nH]c3C(=O)CCCCC(=O)OCC)nc21`, the inhibition was -12.2% (inactive).

As to `O=C(OCC(=O)N1CCCCCC1)c1ccc(Cl)nc1`, the inhibition was 2.21% (inactive).

Take `O=C(NCC1CCCO1)c1ccc(S(=O)(=O)Nc2ccc(F)cc2)cc1` (configuration not stated): the inhibition is 1.8% (inactive).

Regarding `O=C(NCC1CCN(Cc2ccccc2Cl)CC1)Nc1cccc(Cl)c1`, the inhibition is 29.6% (active).

Regarding `COC(=O)c1sc(NC(=O)COC(=O)C2CCC2)c(C(=O)OC)c1C`, the inhibition was 3.01% (inactive).

`COc1ccc(Cl)cc1NC(=O)NCC1CCN(Cc2ccccc2F)CC1`: the inhibition is 3.98% (inactive).

As to `CCOC(=O)N1CCN(C(=O)c2ccccc2N(Cc2ccccc2)S(=O)(=O)c2ccc(OC)cc2)CC1`, the inhibition was -11% (inactive).

Turning to `NC(=O)c1ccc(NC(=O)COC(=O)c2c3c(nc4ccccc24)/C(=C\c2ccc4c(c2)OCO4)CCC3)cc1`, the inhibition was -10% (inactive).

For `CCN(CC)C(=O)C1CCCN(Cc2cccc(Cl)c2)C1` (configuration not stated), the inhibition was -1.5% (inactive).

In the case of `CCCCC1N2CC3([N+](=O)[O-])CN1CC([N+](=O)[O-])(C2)C3(C)C` (configuration not stated), the inhibition is 1.22% (inactive).

Consider `CC=CCn1c(SCCCc2ccccc2)nc2c1c(=O)[nH]c(=O)n2C`, for which the inhibition is -6.73% (inactive).

Consider `COc1ccc(CCNC(=O)CCCCCNC(=O)N2CCn3c2nc2ccccc23)cc1OC`, for which the inhibition is 2.13% (inactive).

For `Cc1ccc(SC(C)C(=O)NCc2ccc(F)cc2)cc1` (configuration not stated), the inhibition is -3.51% (inactive).

As to `O=S(=O)(c1ccc(SCc2ccc(Br)cc2)nc1)N1CCOCC1`, the inhibition is 5.21% (inactive).

Consider `Cc1ccc(S(=O)(=O)N(CC(=O)NCc2ccco2)c2ccccc2C)cc1`, for which the inhibition was 12.4% (inactive).

As for `Cc1nnc(SCC(=O)N2CCOCC2)[nH]c1=O`, the inhibition was 2.07% (inactive).

With `COC(=O)[C@@H](Cc1ccccc1)NC(=O)NCCc1ccccc1`, the inhibition was 23.7% (inactive).

In the case of `COc1ccc(Cl)cc1-c1cc(C(=O)Nc2cc(OC)c(OC)c(OC)c2)[nH]n1`, the inhibition was 29.8% (active).

With `Cc1ccc(NC(=O)C(C)OC(=O)Cc2c[nH]c3ccccc23)cc1S(=O)(=O)N1CCOCC1` (configuration not stated), the inhibition was 28.7% (active).

With `Cc1ccc(C(C(=O)NCC2CCCO2)N(C(=O)c2snc(C(N)=O)c2N)c2ccc(C(C)C)cc2)o1` (configuration not stated), the inhibition was 29.1% (active).

`COc1cc(OC)cc(-c2sc3ccc(OC)cc3c2-c2ccc3cc[nH]c3c2)c1`: the inhibition was 13% (inactive).

Turning to `CC(=O)Nc1ccc(Sc2ccccc2C(=O)N2CCCC2)cn1`, the inhibition is 32% (active).

As to `Cc1cccc(-c2cnc(C(O)c3ccc4ccccc4c3)[nH]2)c1` (configuration not stated), the inhibition was 5.06% (inactive).

Take `COc1ccc(Nc2ncc(F)c(N3CCOCC3)n2)cc1`: the inhibition was -0.86% (inactive).

On to `FC(F)Oc1ccccc1NC(=S)Nc1cccc(Cl)c1Cl`, for which the inhibition was 0.43% (inactive).

With `Cc1cc(C)cc(NC(=S)NCCc2c[nH]c3ccccc23)c1`, the inhibition was 7.21% (inactive).

As for `CCC(=O)Nc1ccc(S(=O)(=O)NCC2CCCO2)cc1` (configuration not stated), the inhibition was 6.76% (inactive).

Turning to `CCOC(=O)C(C)n1cnc2sc(C)c(C)c2c1=O` (configuration not stated), the inhibition is 31.2% (active).

In the case of `CCc1nc2c(OCCOc3ccccc3)cccn2c1N(C)C(=O)c1cccs1`, the inhibition is -6.4% (inactive).

Turning to `Cc1nnc(N/N=C/C2CC=CCC2)[nH]c1=O` (configuration not stated), the inhibition is 33.9% (active).

Regarding `COC(=O)c1cc(NC(=O)c2cc(C(C)(C)C)nn2Cc2cccc(C)c2)ccc1N1CCOCC1`, the inhibition was 4.17% (inactive).
